Screening results from PubChem.
Hits are enriched below; roughly 4.2% of the tested compounds scored in any of these assays.
ANO1 block: blocks the mouse calcium-activated chloride channel TMEM16A; Q8BHY3; HEK293 TMEM16A/YFP iodide influx fluorescence, ionomycin; normalized B-score (activity score, 25-100; higher = stronger inhibition) at 10 µM; 1.2% of 310,000 active;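 active = ratio plate-corrected score three or more library SD toward inhibition, starting fluorescence score within five deviations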;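 note: score derived from kinetic fluorescence span divided by baseline fluorescence per well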
XBP1 UPR activ: activators of adaptive arm of unfolded protein response (XBP1) | CHO-XBP1 luciferase reporter, IRE1-XBP1 UPR activation, luminescence; percent of tunicamycin response, DMSO as zero | activation, % at 20 µM | 0.33% of 330,000 active | AID 463104;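 active = versus positive control, 20 µM dose yields 30% or more activation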;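 note: 100% = tunicamycin at 10 µg/mL and 0% = DMSO only wells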
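Test system: CHO-XBP1 luciferase reporter cells | Buffer or medium: Serum-containing F12 medium, 10% FBS | Schedule: 6 h compound exposure at 37 °C, 5% CO2 | Detection: Steady-Glo luciferase glow luminescence, 10 min after reagent addition | Read-out basis: Activation, % of tunicamycin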
TMEM16A act: activators or potentiators of mouse TMEM16A chloride channel. 0.3% of 340,000 active. AID 623877. HEK293 TMEM16A/YFP-H148Q/I152L, iodide quench fluorescence; stronger effect = lower value. B-score at 10 µM;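 active = fluorescence-ratio B-score plate-corrected deviation score at least 3 library SD below zero, with starting fluorescence score within 5 deviations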;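 note: channel opened by trigger with iodide after compound preincubation; score built on the fluorescence ratio of max minus min over baseline; more negative score means more quench and so TMEM16A activation or potentiation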
CHOP inhibitor: blocks CHOP induction under ER stress; inhibition, % at 10 µM; CHO-K1 CHOP-promoter luciferase, tunicamycin-induced, 15-18 h; 3.8% of 220,000 active;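 active = compounds that reduced the stress-induced luciferase reporter signal by more than about 70% of percent inhibition, limit read from the data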;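 note: 0% = tunicamycin plus vehicle and 100% = wells without tunicamycin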
CHOP UPR activ: apoptotic UPR (CHOP) activation; CHO-CHOP luciferase reporter, luminescence; percent of tunicamycin response over DMSO baseline; activation, % at 10 µM; 0.34% of 330,000 active;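 active = at 10 µM dose, activation of 40% or more, normalized to positive control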;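 note: 100% = tunicamycin at 10 µg/mL and 0% = DMSO alone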
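Assay system: CHO-CHOP cells, stable luciferase reporter of PERK-eIF2a-CHOP signalling / Buffer or medium: F12 plus 10% serum / Compound dosing: one dose, 10 µM in 0.5% DMSO / Times: 6 h compound treatment, 37 °C / Technique: luciferase luminescence / Read-out: % reporter activation, DMSO baseline versus tunicamycin full activation / Benchmarks: tunicamycin and DMSO controls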
Lipid droplet: hepatic lipid droplet formation modulation | AML12 mouse hepatocytes, oleate lipid droplets, BODIPY imaging | inhibition, % at 6.5 µM | 0.4% of 240,000 active;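 active = lipid droplet intensity inhibited by at least 50%, with more than 500 cells counted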
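Material – mouse AML12 hepatocyte cell line, fixed after treatment · Compound dosing – one dose, 6.5 µM compound · Times – compound with oleate, overnight · Measured by – Image-based BODIPY and DAPI two-channel analysis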
The depositor's hits bear a star; i = inactive; nt = no result given.

SMILES	ANO1 block	XBP1 UPR activ	TMEM16A act	CHOP inhibitor	CHOP UPR activ	Lipid droplet
CCOC(=O)c1ccc(N2C(=O)c3n[nH]c(-c4ccco4)c3C2c2cccc([N+](=O)[O-])c2)cc1 (stereo not given)	i	1	i	71*	2	48
COc1cc(C(=O)N/N=C/c2ccc(OC(=O)c3cccc(C)c3)c(OC)c2)ccc1O	i	-3	i	nt	-3	8
OC12CCCCC1C(c1ccc3c(c1)OCO3)N(Cc1cccc(F)c1)CC2 (stereo not given)	nt	nt	i	61	nt	nt
COc1cc(/C=N/NC(=Nc2ccc(C)cc2)c2nc3ccccc3s2)ccc1O	i	-5	i	74*	-6	11
O=C(CSc1ncc(-c2ccc(F)cc2)n1Cc1ccco1)Nc1nccs1	i	-2	i	17	1	nt
COc1ccc(-c2noc(C(=O)NCc3ccc(F)cc3)n2)cc1OC	i	-1	i	4	1	-26
Cn1c(-c2ccc(F)c(F)c2)cc2onc(-c3ccccc3)c2c1=O	i	4	i	nt	6	nt
O=C(NCCC1=CCCCC1)c1ccc(Cl)c(S(=O)(=O)N2CCCCC2)c1	25*	-1	i	nt	0	-1
O=C(CN1CCN(c2ccccc2)CC1)Nc1cccc(C(F)(F)F)c1	i	0	i	79*	-2	3
O=C(NC(NC(=S)Nc1ccc(Cl)cc1Cl)C(Cl)(Cl)Cl)c1cccc([N+](=O)[O-])c1 (stereo not given)	100*	6	i	67	18	nt
CC(C)CCn1c(=O)c2ccccc2c2ccccc2c1=O	i	-2	i	78*	-1	4
CCC(C)NC(=O)C1CC(c2ccc(OC)cc2)=NO1 (stereo not given)	i	0	i	-10	3	nt
O=C(COC(=O)[C@H](Cc1c[nH]c2ccccc12)NC(=O)c1ccc(Cl)cc1)Nc1ccc2c(c1)OCO2	i	7	i	82*	4	8
Cn1c(=O)n(C)c2cc(NC(=O)c3ccc(F)cc3)ccc21	i	0	i	nt	0	-2
OCc1cn(-c2ccccc2)nc1-c1ccc(-c2nn(-c3ccccc3)cc2CO)cc1	i	8	i	88*	15	nt
CC(=O)Nc1ccc(SCCCC(=O)c2ccccc2)cc1	i	4	i	nt	6	45
CC(=O)NC(c1ccccc1)c1c(O)ccc2ccccc12 (stereo not given)	i	-2	-6.5*	-18	-2	14
Oc1[nH]c2ccccc2c1N=Nc1ccccc1F	i	6	i	91*	9	26
COc1ccc(/C=C2/SC(=S)N(CC(=O)O)C2=O)cc1OCc1ccc(Cl)cc1	i	-3	i	nt	11	18
O=C(CSc1nc2ccccc2c(=O)n1-c1ccccc1)c1c[nH]c2ccccc12	i	0	i	76*	-3	4
O=C(/C=C/c1ccco1)Nc1ccc(-c2nc3ccccc3[nH]2)cc1	i	nt	i	96*	nt	-31
CCOC(=O)Cc1csc(NC(=O)/C=C/c2ccc(Cl)cc2)n1	i	4	i	-3	4	-2
C=CCn1c(SCc2ccc(C(=O)O)cc2)nc2sc(C)c(C)c2c1=O	i	1	i	19	2	7
COc1ccccc1/C=N/OCc1ccc(C#N)cc1	i	-1	i	nt	-1	0
O=C1NC(=Nc2ccccc2)S/C1=C\C=C\c1ccco1	i	0	i	87*	6	-22
SMILES	ANO1 block	XBP1 UPR activ	TMEM16A act	CHOP inhibitor	CHOP UPR activ	Lipid droplet
COc1ccc(-c2nsc3c(N4CCCCC4C)ncnc23)cc1 (stereo not given)	i	-11	i	93*	-9	7
O=C(COc1ccccc1)NCC(=O)N1CCCC(C(F)(F)F)C1 (stereo not given)	nt	nt	i	nt	nt	nt
Cc1ccc(OCC(=O)Sc2ccc(C)cc2)cc1	i	27	i	53	5	5
CCNc1sc(C(=O)c2cccs2)c(N)c1-c1nc2ccccc2s1	i	9	i	78*	0	nt
Cc1oc(-c2ccccc2F)nc1CS(=O)(=O)CC(=O)NCCCN1CC(C)CC(C)C1 (stereo not given)	i	-5	i	nt	-1	-2
CC(C)=C1C2CCC1C(C(=O)NCc1ccccc1)C2C(=O)O (stereo not given)	i	0	i	82*	1	nt
Cn1c(SCc2ccc(Cl)cc2)nc(C(F)(F)F)cc1=O	i	0	i	73*	-1	nt
c1cc2c(cc1C1=NNC(=NC3CC3)SC1)OCCO2	i	-15	i	98*	-10	-2
CN(C)C(=O)c1ccc(NC(=O)c2cccc(S(=O)(=O)N3CCCc4ccccc43)c2)cc1	i	-4	i	nt	-1	nt
Cc1cc(C)n(-c2ccc(C(=O)Nc3nc4ccccc4s3)cc2)n1	i	7	i	90*	5	nt
O=C(Nc1ccc2oc(-c3ccccc3)nc2c1)c1ccc2c(c1)OCCO2	25*	13	i	29	2	nt
O=S(=O)(Nc1nc2ccccc2nc1Nc1cccc(S(=O)(=O)N2CCCCC2)c1)c1ccccc1	100*	-1	i	75*	5	2
N=C1/C(=C/c2coc3ccccc3c2=O)C(=O)N=C2SC(c3ccco3)=NN12	i	4	i	-12	1	-12
CCOC(=O)Cn1cc(/C=C/[N+](=O)[O-])c2ccccc21	i	-3	i	-18	1	4
COc1cc(OC)c(OC)cc1CN(C)C(c1ccccc1)c1nnnn1-c1ccccc1C (stereo not given)	i	-5	i	85*	-4	nt
COc1ccc(S(=O)(=O)NCCSC(C)(C)C)c(Cl)c1Cl	25*	0	i	0	1	2
Cn1nnnc1Sc1ncnc2scc(-c3ccccc3Cl)c12	nt	2	i	nt	1	nt
COc1ccc(CCNC(=O)C(C)OC(=O)c2nsc(Cl)c2Cl)cc1OC (stereo not given)	i	2	i	nt	0	-3
Cc1nc2c(C(=O)NCCC(C)C)c[nH]n2c(=O)c1Cc1ccccc1F	100*	0	i	35	2	nt
O=[N+]([O-])c1cccc(-c2nc(-c3cccs3)c(-c3cccs3)[nH]2)c1	i	3	i	46	3	nt
O=C(CSc1nnnn1-c1ccc2c(c1)OCCO2)Nc1nc2c(s1)CCCC2	i	-3	nt	87*	-2	nt
Cc1ccc(S(=O)(=O)N(C)C)cc1NC(=O)c1cc(=O)[nH]c2ccccc12	i	0	-6.6*	2	1	-7
CCCCNC(=O)CSc1nc2cc3c(cc2c(=O)n1CCC(=O)NCCc1ccc(OC)c(OC)c1)OCO3	i	-2	i	19	2	-1
Cc1cc(C(=O)OCC(=O)c2cccs2)ccc1[N+](=O)[O-]	nt	1	i	nt	1	nt
